# SIRT5 block: inhibitors of human sirtuin-5 desuccinylase. Q9NXA8. Purified SirT5, succinyl-peptide AMC, trypsin-coupled fluorescence. inhibition, % at 15 µM. hit rate 1.1% among 330,000. AID 652115; in the data active means inhibition above about 15%
# Target sequence (Q9NXA8 whole entry, looked up): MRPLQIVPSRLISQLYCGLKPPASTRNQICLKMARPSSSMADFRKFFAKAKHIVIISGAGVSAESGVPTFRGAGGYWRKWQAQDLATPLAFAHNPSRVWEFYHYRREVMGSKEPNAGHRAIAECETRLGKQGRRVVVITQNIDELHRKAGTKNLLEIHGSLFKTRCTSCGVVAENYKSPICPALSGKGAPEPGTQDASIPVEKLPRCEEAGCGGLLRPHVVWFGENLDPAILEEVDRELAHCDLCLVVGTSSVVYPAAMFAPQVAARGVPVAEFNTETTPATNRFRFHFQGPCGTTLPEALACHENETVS
# rRNA inh HTS: inhibitors of bacterial rRNA selective over humanized ribosomes | E. coli WT GFP vs humanized-ribosome RFP mutants, fluorescence, 24 h; stronger effect = lower value; DMSO median 0, no signal -100 | hit rate 1.6% among 350,000 | AID 720706 | GFP signal change (wild-type ribosome), % (no concentration beside the values);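 active means significant combined selectivity score with lowered wild-type GFP, culture density cut under 30%, mutant RFP and density less affected; inactive means any of these conditions unmet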
# PGC1a acetyl inh: modulators of PGC1a acetylation; U2OS PGC1a acetylation, AlphaScreen anti-acetyl-lysine; with virally co-expressed GCN5 acetyltransferase; inhibition, % at 15.6 µM; hit rate 0.17% among 350,000; AID 651687;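 active means every replicate shows inhibition of at least 40%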;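 further: 0% = neutral control wells and 100% = positive control wells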
# Cneo AK release: Cryptococcus neoformans lysis via adenylate kinase release | C. neoformans lysis, adenylate kinase release luminescence, 4 h; normalised: neutral wells 0, clomiphene wells 100 | lysis activity, % at 15 µM | hit rate 0.2% among 360,000;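 active means mean lysis activity across replicates of at least 80%, whatever share of replicates individually reach that level; inactive means mean lysis activity below 80%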
#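 Material: C. neoformans cells; Schedule: 4 h static compound exposure, 37 °C, read 1 h post-reagent; Measured by: adenylate kinase release luminescence; Read-out: signal increase indicating cell lysis; Controls: Clomiphene as positive lysis control.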
# S100A4 MyoIIA: inhibitors of human S100A4 binding to myosin IIA peptide; inhibition, % at 10.7 µM; P26447; hit rate 0.14% among 360,000; S100A4/TAMRA-MyoIIA peptide fluorescence polarization; AID 652163;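 active means mean inhibition of at least 70% across replicates, with every replicate also reaching that level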
# Target sequence (P26447 whole entry, looked up): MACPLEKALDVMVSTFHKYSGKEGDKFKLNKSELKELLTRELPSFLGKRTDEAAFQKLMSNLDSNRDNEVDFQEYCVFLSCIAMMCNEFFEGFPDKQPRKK
#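 Test system – S100A4 monomer (human) · Compound – single-point compound testing · Schedule – 5 min incubation before reading · Probe or stimulus – TAMRA-labelled myosin IIA heavy-chain peptide probe, 5 nM · Benchmarks – neutral control DMSO, positive control TFP · Medium – Calcium-containing HEPES buffer, pH 7.2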
# Statin myotox sup: suppressors of simvastatin-induced myotoxicity in C2C12 myotubes; ATP luminescence, 48 h; scaled: DMSO 0, geranylgeraniol control 100; rescue of ATP level, % at 7.49 µM; hit rate 0.78% among 330,000; AID 602340;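 active means mean ATP rescue above about 67%, or every replicate alone reaching that limit, limit read from the data, passing the limit was not always enough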;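 further: myotubes were challenged with 10 µM simvastatin during compound exposure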
# The depositor's hits bear a star; . = no result given. The list is not random: actives were taken first. Their share in the collection is about 3%.
SMILES,SIRT5 block,rRNA inh HTS,PGC1a acetyl inh,Cneo AK release,S100A4 MyoIIA,Statin myotox sup
CCC(=O)Nc1ccc2c(c1)OC[C@@H](C)N(Cc1ccccc1OC)C[C@@H](C)[C@H](OC)CN(C)C2=O,2,0,4,52,6,-4
COc1ccc(-c2cnc3c(c2)C(=O)N([C@@H](C)CO)C[C@H](C)[C@@H](CN(C)S(C)(=O)=O)O3)cc1,-3,3,-10,81*,6,-2
O=C(NC1CCCCC1c1ccccc1)c1ccccc1 (stereo not drawn),.,-10,.,.,-6,.
CCCC(=O)Nc1nc(C)c(-c2csc(Nc3cc(OC)ccc3OC)n2)s1,.,2,-17,1,-4,-78
CCCNC(=O)N1CC[C@@H]2[C@@H](CO)N(C)c3ccc(-c4ccc(F)cc4)cc3[C@@H]21,-3,-6,21,10,93*,-16
C[C@@H]1CN([C@@H](C)CO)C(=O)c2cccc(NC(=O)CCCCCC(=O)Nc3ccccc3N)c2O[C@@H]1CN(C)C(=O)Nc1ccc(C(F)(F)F)cc1,5,-7,-2,.,-5,.
CCC(=O)Nc1ccc2c(c1)C(=O)N(C)C[C@@H](OC)[C@@H](C)CN(C(=O)c1ccccn1)[C@@H](C)CO2,-1,4,10,-3,-6,-6
COc1ccc(/C=N/NC(=O)c2ccc(NC(=O)c3cccc([N+](=O)[O-])c3)cc2)c(OC)c1,-2,10,97*,.,-6,2
O=C1CCc2cc(S(=O)(=O)N3CCCCC3)cc3c2N1CCC3,4,-1,-6,.,73*,30
Cc1cc(C)c2c(=O)[nH]n(C3CCCCCC3)c2n1,-1,19,88*,.,-27,.
CC1Sc2ccc(C(=O)Nc3ccccc3OC(F)F)cc2NC1=O (stereo not drawn),0,-20*,.,.,-1,.
COc1ccc2c3c(n(C)c2c1)[C@@H](CO)N(C(=O)Nc1ccc(F)cc1)CC31CN(C(=O)c2ccccc2F)C1,8,6,-8,.,-3,.
CC=Cc1ccc2n(c1=O)C[C@@H]1[C@@H](CO)[C@H](C(=O)NCc3ccncn3)N(C(=O)NC3CCCC3)[C@H]21 (mixture of isomers),-4,3,.,-2,27,-9
Cc1noc(C)c1NC(=O)Nc1ccc2c(c1)CC(=O)N([C@H](C)CO)C[C@@H](C)[C@H](CN(C)S(=O)(=O)c1c(C)noc1C)O2,3,7,-3,0,-3,17
C[C@H]1CN([C@@H](C)CO)C(=O)c2cc(NC(=O)Nc3ccc4c(c3)OCO4)ccc2O[C@H]1CN(C)Cc1ccccc1,3,5,-5,-4,6,-12
CCC(=O)/C=C1/Sc2ccccc2N1CC,.,.,8,27,.,112*
Cc1ccc(CC(=O)Nc2cccc(S(=O)(=O)N3CCOCC3)c2)cc1,-2,-3,.,-2,-2,-5
CN(C)C(=O)c1cccc(-c2ccc3c(c2)[C@H]2[C@H](CCN2C(=O)C2CC2)[C@@H](CO)N3)c1,6,0,8,24,78*,-15
CCC(=O)NC[C@@H]1[C@@H](c2ccc(C3=CCCC3)cc2)[C@@H](CO)N1CC1CC1,0,-1,.,.,2,.
COc1ccc2c3c([nH]c2c1)[C@@H](CO)N(C(=O)CC1CC1)CC31CN(Cc2ccncc2)C1,5,-3,6,.,4,.
C[C@@H]1CCCCO[C@@H](CN(C)C(=O)Nc2cccc3ccccc23)[C@H](C)CN([C@H](C)CO)C(=O)c2cc(NC(=O)c3ccncc3)ccc2O1,7,-5,-7,-3,0,135*
Cc1nc(N2CCN(C)CC2)c2c3c(sc2n1)CCCC3,-1,-5,.,-2,-2,-13
COc1ccc2c3c([nH]c2c1)[C@H](CO)N(C(=O)C1CCOCC1)CC31CCN(C(=O)NC(C)C)CC1,-4,2,.,.,-11,.
COc1ccc(NC(=O)N(C)C[C@@H]2Oc3cc(C#CCC(C)C)ccc3S(=O)(=O)N([C@H](C)CO)C[C@H]2C)cc1,25*,-7,-13,0,-1,14
C[C@H](CO)N1C[C@H](C)[C@@H](CN(C)Cc2ccc(Cl)c(Cl)c2)OCCCC[C@H](C)Oc2ccc(NC(=O)Nc3ccccc3)cc2C1=O,0,3,0,-2,-4,-4
SMILES,SIRT5 block,rRNA inh HTS,PGC1a acetyl inh,Cneo AK release,S100A4 MyoIIA,Statin myotox sup
COc1ccc(NC(=O)Nc2ccc3c(c2)C(=O)N([C@H](C)CO)C[C@H](C)[C@H](CN(C)S(=O)(=O)c2cccs2)OCCCC[C@@H](C)O3)cc1,-4,1,-11,-1,15,.
C[C@@H]1CN([C@@H](C)CO)C(=O)c2cc(N(C)C)ccc2O[C@@H](C)CCCCO[C@H]1CN(C)C,.,-1,-7,.,.,30
Cc1ccccc1-c1nc(CS(=O)(=O)CC(=O)NCCCN2CCCC2)c(C)o1,17*,2,5,3,-4,1
CN(C)CCCN(C(=O)c1ccc(S(=O)(=O)N2CCc3ccccc3C2)cc1)c1nc2c(F)cccc2s1,1,-47*,.,0,28,3
Cc1ccc(S(=O)(=O)Nc2ccc3c(c2)C(=O)N([C@@H](C)CO)C[C@H](C)[C@H](CN(C)C(=O)CCC(F)(F)F)OCCCC[C@H](C)O3)cc1,17*,1,5,-3,-5,.
CC1C/C(=C/c2ccncc2)C(=O)/C(=C/c2ccncc2)C1 (stereo not drawn),-2,-22*,35,1,12,9
COc1ccc(CN(C)C[C@H]2Oc3c(NS(=O)(=O)c4ccc(C)cc4)cccc3C(=O)N([C@@H](C)CO)C[C@H]2C)cc1,7,-4,2,.,-1,.
COc1ccc(NC(=O)N(C)C[C@H]2OCCCC[C@@H](C)Oc3ccc(NC(=O)NC4CCCCC4)cc3C(=O)N([C@H](C)CO)C[C@@H]2C)cc1,4,-1,-3,1,134*,.
Cn1c(=O)n(C)c2cc([N+](=O)[O-])c(N3CCN(C(=O)c4ccccc4)CC3)cc21,.,.,-4,2,.,6
COc1cccc(C(=O)Nc2ccc3c(c2)C(=O)N(C)C[C@H](OC)[C@@H](C)CN(CCc2ccccc2)[C@H](C)CO3)c1,20*,-3,-27,2,-6,3
CC(C)(C)c1ccc(C(=O)N2[C@H](COCc3ccccc3)C=CS2(=O)=O)cc1,20*,-2,5,2,1,-2
C[C@H](CO)N1C[C@H](C)[C@H](CN(C)Cc2ccc(C(=O)Nc3ccccc3N)cc2)Oc2ccc(N(C)C)cc2C1=O,-1,-2,-34,-2,-10,83*
CN1C(=O)/C(=C/c2ccc(C(=O)Nc3ccc(O)cc3C(=O)O)cc2)SC1=S,28*,-10,.,-1,-13,-7
COc1ccc(S(=O)(=O)N(C)C[C@H]2OCCCC[C@H](C)Oc3ccc(NS(=O)(=O)c4ccc(C)cc4)cc3C(=O)N([C@H](C)CO)C[C@@H]2C)cc1,23*,-3,16,-3,-45,11
COc1ccc(-c2ccc(Nc3ccc(C(=O)N4CCOCC4)cc3)nn2)cc1OC,.,.,-6,-2,.,-54
COc1ccc(CNc2ccc(C)c(C)c2)c(OC)c1OC,-3,-20*,4,.,-8,.
Cc1ccc(N2C3=C(C(=O)CC(C)(C)C3)C(c3cn(C)nc3C)C3=C2CC(C)(C)CC3=O)cc1,-1,25,4,5,112*,.
O=C(NCC[C@H]1CC[C@@H](NS(=O)(=O)c2ccccc2F)[C@H](CO)O1)c1ccc(F)cc1,1,0,10,1,126*,-1
C[C@@H]1CN([C@H](C)CO)C(=O)c2cc(NC(=O)NC3CCCCC3)ccc2O[C@@H](C)CCCCO[C@@H]1CN(C)Cc1ccc(Cl)c(Cl)c1,24*,0,.,-1,16,65
C[C@@H]1CN([C@@H](C)CO)C(=O)c2cc(NC(=O)Cn3cnnn3)ccc2O[C@@H]1CN(C)Cc1ccc(C(=O)Nc2ccccc2N)cc1,-1,0,7,3,-8,29
O=C(NCCc1ccc(Cl)cc1)C1CCN(S(=O)(=O)c2cccs2)CC1,.,.,-41,-2,.,-18
COCC#Cc1cnc2c(c1)C(=O)N([C@H](C)CO)C[C@H](C)[C@H](CN(C)C(=O)C1CC1)O2,5,7,-1,101*,-2,4
CCOc1ccccc1CNC(=O)c1cc2occc2n1C,-2,2,-3,-3,183*,11
Cc1ccc(S(=O)(=O)N[C@@H]2C=C[C@H](CC(=O)N3CCN(c4ccccc4)CC3)O[C@@H]2CO)cc1,25*,-3,4,-2,-12,-8
O=C(C[C@H]1C[C@@H]2c3cc(NC(=O)C4CCOCC4)ccc3O[C@@H]2[C@H](CO)O1)NCc1ccc2c(c1)OCO2,1,2,1,-2,24,-1

# High-throughput results as filed in PubChem BioAssay.
